The results in this text go back to ChEMBL document CHEMBL1127084, “Synthesis and structure-activity studies of a series of [(hydroxybenzyl)amino]salicylates as inhibitors of EGF receptor-associated tyrosine kinase activity” (J Med Chem, 1993).

Test [1] in a line: Inhibition of tyrosine kinase activity in ER 22 membrane fraction by competition with the RRSrc peptide using [32P]-gamma ATP as radioligand. It is filed as cell membranes. The gist of the method:
(§1)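 Enzyme source was membrane fractions of ER 22 cells (CCL 39 cells transfected with EGF receptor). Inhibitors were added at various concentrations and phosphorylation of the peptide was measured.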

Test [2] addresses Epidermal growth factor receptor (Homo sapiens) (UniProt P00533). Conditions: ER22; 20 uM.
The nature of test [3]: Inhibition of ER22 EGF-receptor expressing cell membrane tyrosine kinase activity. The method in brief: as §1
Test [4] in a line: Inhibition of ER22 EGF-receptor expressing cell membrane tyrosine kinase activity at 100 uM.
The target in test [5] is Epidermal growth factor receptor (Homo sapiens) (UniProt P00533). As to conditions: ER22; 10 uM.
Chain of Epidermal growth factor receptor (Homo sapiens) (P00533 whole entry): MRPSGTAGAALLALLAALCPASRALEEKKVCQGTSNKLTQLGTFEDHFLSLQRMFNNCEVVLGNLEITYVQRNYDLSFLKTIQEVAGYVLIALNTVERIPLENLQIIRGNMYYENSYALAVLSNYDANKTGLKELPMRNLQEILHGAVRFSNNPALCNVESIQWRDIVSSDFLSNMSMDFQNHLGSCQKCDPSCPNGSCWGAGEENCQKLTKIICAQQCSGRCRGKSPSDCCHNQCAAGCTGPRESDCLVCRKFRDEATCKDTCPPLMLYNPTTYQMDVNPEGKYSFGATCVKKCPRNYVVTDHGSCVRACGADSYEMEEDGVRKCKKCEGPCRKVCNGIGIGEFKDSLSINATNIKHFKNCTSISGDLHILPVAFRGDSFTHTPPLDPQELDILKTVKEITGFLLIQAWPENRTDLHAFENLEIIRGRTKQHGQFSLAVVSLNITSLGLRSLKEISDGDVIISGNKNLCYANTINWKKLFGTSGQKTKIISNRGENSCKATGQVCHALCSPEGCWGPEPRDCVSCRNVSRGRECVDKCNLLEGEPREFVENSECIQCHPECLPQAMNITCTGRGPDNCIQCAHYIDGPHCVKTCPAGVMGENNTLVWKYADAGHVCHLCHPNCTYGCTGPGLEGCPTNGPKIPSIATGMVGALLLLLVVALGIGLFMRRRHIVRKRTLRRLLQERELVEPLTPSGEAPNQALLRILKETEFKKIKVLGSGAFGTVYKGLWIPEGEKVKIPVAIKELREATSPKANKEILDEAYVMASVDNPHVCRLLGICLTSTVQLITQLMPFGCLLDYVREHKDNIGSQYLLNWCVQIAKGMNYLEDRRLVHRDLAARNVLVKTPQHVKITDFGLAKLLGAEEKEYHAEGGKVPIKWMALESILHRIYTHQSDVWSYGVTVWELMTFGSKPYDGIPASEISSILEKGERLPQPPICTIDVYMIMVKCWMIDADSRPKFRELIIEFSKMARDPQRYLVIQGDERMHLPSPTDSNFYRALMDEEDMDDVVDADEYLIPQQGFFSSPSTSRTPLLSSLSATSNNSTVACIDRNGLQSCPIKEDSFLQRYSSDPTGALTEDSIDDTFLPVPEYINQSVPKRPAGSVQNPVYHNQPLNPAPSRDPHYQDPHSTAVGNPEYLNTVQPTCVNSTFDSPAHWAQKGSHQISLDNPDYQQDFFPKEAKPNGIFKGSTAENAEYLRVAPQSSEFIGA

In test [1], `COC(=O)c1cc(/N=C/c2ccc(O)c(O)c2)ccc1O` registered an IC50 of 10 µM. Further, the inhibition in test [2] came to 37%. `COC(=O)c1ccc(NCc2cc(O)ccc2O)cc1O` yielded an IC50 in test [1] of 0.2 µM. Take `COC(=O)c1cc(NCc2cc(OC)ccc2OC)ccc1O`: the IC50 in test [1] was over 100 µM. In addition, the inhibition in test [2] was found to be 18%.

Regarding `COC(=O)c1cc(NCc2cc(O)ccc2O)ccc1OC`, the IC50 in test [1] came to 5 µM.

In turn, `COC(=O)c1cccc(NCc2cc(O)ccc2O)c1` displayed an IC50 in test [1] of 1.6 µM. As to `COC(=O)c1cc(NCc2ccc(O)cc2)ccc1O`, the IC50 in test [3] is over 10 µM. As to `COC(=O)c1ccc(/N=C/c2cc(O)ccc2O)cc1O`, the IC50 in test [1] was over 10 µM. `COC(=O)c1cc(/N=C/c2cc(O)ccc2O)ccc1OC`: the IC50 in test [1] was over 100 µM. Still for that read-out and setting: under `O=C(O)c1cc(NCc2ccccc2O)ccc1O` stands 25 µM. As for `COC(=O)c1cc(/N=C/c2ccc(O)cc2O)ccc1O`, the IC50 in test [1] is over 100 µM. In test [2], this molecule had an inhibition of 65%. Take `O=C(O)c1cccc(/N=C/c2cc(O)ccc2O)c1`: the IC50 in test [1] is over 10 µM. In test [1], `COC(=O)c1cc(/N=C/c2cccc(O)c2)ccc1O` had an IC50 of over 100 µM. Further, the inhibition in test [2] came to 20%. As to `O=C(O)c1cc(/N=C/c2ccccc2O)ccc1O`, in test [1], the IC50 was over 100 µM. For the molecule `O=C(O)c1cccc(NCc2cc(O)ccc2O)c1`, in test [1], the IC50 was 2.4 µM.

For `COC(=O)c1cc(/N=C/c2ccccc2O)ccc1O`, the IC50 in test [1] is over 100 µM. In test [4], `COC(=O)c1cc(NCc2cccc(O)c2)ccc1O` yielded an inhibition of 37%. Regarding `COC(=O)c1cc(/N=C/c2cc(OC)ccc2OC)ccc1O`, in test [1], the IC50 was over 10 µM. In test [5], this molecule returned an inhibition of 14%. As for `COC(=O)c1cc(NCc2ccccc2O)ccc1O`, in test [1], the IC50 came to 45 µM.

Consider `COC(=O)c1cc(NCc2cc(O)ccc2O)ccc1O`, for which the IC50 in test [1] was determined as 0.6 µM. The same measure, in the same setting: the figure for `COC(=O)c1cc(/N=C/c2cc(O)ccc2O)ccc1O` is 100 µM. `O=C(O)c1cc(/N=C/c2cc(O)ccc2O)ccc1O`: in test [1], the IC50 was determined as 5 µM.

For `COC(=O)c1cc(/N=C/c2ccc(O)cc2)ccc1O`, the IC50 in test [1] was over 10 µM.

A word on the IC50: it is the midpoint of a concentration-inhibition curve. Read a low IC50 as greater potency in that assay. Usually inhibition stands for the change of the read-out against control, counted positive when it falls. Read a high inhibition as a response far below the control.
